Assay outcomes from PubChem BioAssay.
Most compounds without a hit are left out; they make up all but 9% or so of the library.
Htt clearance: mutant huntingtin protein clearance; inhibition, % at 1.5 µM; 47,000 tested, 0.42% active; HeLa Exon1htt(103Q)mCFP, aggregate imaging; zero = plate's median compound well;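 active means inhibition of aggregate fluorescence above about 70%, also judged a hit by eye on the cell image, limit read from the data, passing the limit was not always enough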;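 further: cells exposed to compound for three days before fixation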
M1 ag: agonists of M1 muscarinic receptor; CHO-M1 cells, Fluo-4 calcium fluorescence, agonist mode; active compounds read high; B-score at 10 µM; 64,000 tested, 3% active;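 active means fluorescence rise, raw or as B-score row- and column-corrected plate score, outside the 99.7% band of its plate's samples, either direction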
AP complement: orthogonal test for alternative complement pathway inhibitors. Human serum alternative complement pathway, LPS-coated ELISA, C3 deposition; tested in compound mixtures. inhibition, % at 5 µM. 62,000 tested, 0.08% active;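 active means inhibition above 30% in each of the two pooled mixtures holding the compound, so the lower value exceeds 30%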
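Test system: human serum alternative complement pathway, C3 deposition on LPS-coated wells; also added: Plate-bound LPS; doses: 5 µM per compound in ten-compound mixtures; schedule: 1 h at 37 °C; detection: Anti-C3 ELISA, OD 450 nm; evaluation: percent inhibition of C3 deposition onto LPS; repeats: two pool placements per compound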
M1 antagonist: M1 muscarinic receptor (rat) antagonism; P08482; CHO-M1 cells, Fluo-4 calcium, ACh EC80 antagonist mode; active compounds read low; B-score at 10 µM; 64,000 tested, 3.4% active;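 active means calcium fluorescence response, raw or row-and-column corrected B-score, differing from the plate sample mean either way at a set confidence level, mostly lower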
Target sequence (P08482 whole entry, looked up): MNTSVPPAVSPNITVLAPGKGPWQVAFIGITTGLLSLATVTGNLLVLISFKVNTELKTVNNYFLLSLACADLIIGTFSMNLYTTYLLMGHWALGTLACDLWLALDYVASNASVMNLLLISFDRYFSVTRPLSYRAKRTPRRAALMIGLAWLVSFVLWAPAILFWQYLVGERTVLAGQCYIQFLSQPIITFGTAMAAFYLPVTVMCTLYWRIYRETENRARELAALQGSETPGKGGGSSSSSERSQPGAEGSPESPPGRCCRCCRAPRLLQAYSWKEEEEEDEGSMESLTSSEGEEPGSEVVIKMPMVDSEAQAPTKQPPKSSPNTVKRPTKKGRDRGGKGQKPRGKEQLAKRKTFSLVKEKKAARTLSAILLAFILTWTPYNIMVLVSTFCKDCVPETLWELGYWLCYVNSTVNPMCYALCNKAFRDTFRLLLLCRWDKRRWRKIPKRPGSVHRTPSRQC
D1 allo mod: allosteric modulators of human D1 dopamine receptor; 58,000 tested, 5.9% active; P21728; AID 641; HEK293 D1, CRE-luciferase, dopamine EC30 potentiation; actives deviate in either direction; B-score at 10 µM;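 active means luminescence count or its row- and column-corrected plate score outside the 99.7% band of the plate's sample wells, on either side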
D1 mod confirm: D1 receptor (human) allosteric modulation, confirmed; luminescence at 10 µM; 2,200 tested, 88% active; shares compounds with D1 allo mod; HEK293 D1 CRE-luciferase, dopamine EC30 potentiation; active compounds read high;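 active means luminescence in either of two replicates above the same-plate mean plus 3 SD of the low-dose dopamine control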
D1 ag no DA: activates D1 CRE-luciferase signal without dopamine present. shares compounds with D1 allo mod. HEK293 D1 CRE-luciferase, luminescence, no dopamine; active compounds read high. luminescence at 10 µM. 1,900 tested, 0.8% active. AID 646; in the data active means luminescence above about 3900
Isoprot counter: isoproterenol response counter-screen activity for D1 modulators; shares compounds with D1 allo mod; HEK293 D1 CRE-luciferase, isoproterenol EC30 counter-screen; calls only at 10 µM; 2,200 tested, 63% active; AID 647;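 active means luminescence in either replicate above plate mean of wells with a partly effective reference agonist dose plus 3 SD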;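 further: isoproterenol raises cAMP through native beta-adrenoceptor Gs so signal bypasses D1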
A number is an active result.

How did C=CCNc1nc2c(c(=O)[nH]c(=O)n2C)n1Cc1cccc(C)c1 do in these assays?
M1 ag: inactive; AP complement: inactive; M1 antagonist: inactive; D1 allo mod: inactive

What do the screens show for `COc1cccc(C2=NOC(C(=O)Nc3cccc(C(C)=O)c3)C2)c1OC` (centres undefined)?
M1 ag: inactive; AP complement: inactive; M1 antagonist: inactive; D1 allo mod: 3.6; D1 mod confirm: inactive; D1 ag no DA: inactive; Isoprot counter: inactive

What do the screens show for `CCOC(=O)C(O)(CCC(O)(C(=O)OCC)C(=O)OCC)C(=O)OCC`?
Htt clearance: inactive; M1 ag: inactive; M1 antagonist: inactive; D1 allo mod: 5; D1 mod confirm: 6712; D1 ag no DA: inactive; Isoprot counter: inactive

What do the screens show for `COc1ccc(C)cc1NC(=O)CSc1nnc(-c2ccc(OC)c(OC)c2)n1N`?
M1 ag: inactive; AP complement: inactive; M1 antagonist: inactive; D1 allo mod: 22; D1 mod confirm: 18440; D1 ag no DA: inactive; Isoprot counter: active

Results for CSc1nc2c(c(=O)n1Cc1ccccc1)SC(C)C2 (centres undefined) ?
M1 ag: inactive; M1 antagonist: inactive; D1 allo mod: 5.4; D1 mod confirm: 8668; D1 ag no DA: inactive; Isoprot counter: active

How did Cc1cc(C)n(CC(=O)n2c3c(c4ccccc42)CCCC3)n1 do in these assays?
M1 ag: inactive; AP complement: inactive; M1 antagonist: inactive; D1 allo mod: 5.7; D1 mod confirm: 11600; D1 ag no DA: inactive; Isoprot counter: inactive

Results for CCc1c(C)c(C#N)c2nc3ccccc3n2c1N(C)C ?
Htt clearance: inactive; M1 ag: inactive; AP complement: inactive; M1 antagonist: 2.3; D1 allo mod: 4.9; D1 mod confirm: 9428; D1 ag no DA: inactive; Isoprot counter: active

Results for Cc1nnc(SCC(=O)Nc2cccc(C(F)(F)F)c2)[nH]c1=O ?
M1 ag: inactive; AP complement: inactive; M1 antagonist: inactive; D1 allo mod: inactive

What do the screens show for `Cc1ccnc(SCCn2c(N3CCN(C)CC3)nc3c2c(=O)[nH]c(=O)n3C)n1`?
M1 ag: inactive; AP complement: inactive; M1 antagonist: inactive; D1 allo mod: inactive

Results for CC1(C)CC(NC(=O)c2coc(=O)c(Br)c2)CC(C)(C)N1 ?
M1 ag: inactive; AP complement: inactive; M1 antagonist: inactive; D1 allo mod: inactive

Results for Cc1cc(C)cc(-n2nnc(C(=O)NCc3ccccc3Cl)c2N)c1 ?
Htt clearance: inactive; M1 ag: inactive; AP complement: inactive; M1 antagonist: inactive; D1 allo mod: inactive

Results for CC(=O)NC1CC(C)(C)N(OC(C)=O)C(C)(C)C1 ?
Htt clearance: inactive; M1 ag: inactive; AP complement: inactive; M1 antagonist: inactive; D1 allo mod: inactive

How did CC(=O)NCCn1c(SCc2ccccc2F)nc2ccccc2c1=O do in these assays?
Htt clearance: inactive; M1 ag: inactive; AP complement: inactive; M1 antagonist: inactive; D1 allo mod: 9.1; D1 mod confirm: 8204; D1 ag no DA: inactive; Isoprot counter: active

What do the screens show for `COc1cc2nc(NCCN3CCOCC3)n3nc(-c4ccccc4)nc3c2cc1OC`?
M1 ag: inactive; AP complement: inactive; M1 antagonist: inactive; D1 allo mod: inactive

Results for CC(=O)NCCn1c(SCc2cc(=O)n3cc(Cl)ccc3n2)nc2ccccc2c1=O ?
Htt clearance: inactive; M1 ag: inactive; AP complement: inactive; M1 antagonist: inactive; D1 allo mod: 3.7; D1 mod confirm: 8148; D1 ag no DA: inactive; Isoprot counter: active

Results for NC1=NC(c2cn(-c3ccccc3)nc2-c2cccs2)n2c(nc3ccccc32)N1 (centres undefined) ?
Htt clearance: inactive; M1 ag: inactive; AP complement: inactive; M1 antagonist: inactive; D1 allo mod: 4.3; D1 mod confirm: 7380; D1 ag no DA: inactive; Isoprot counter: inactive

What do the screens show for `CCOC(=O)/C(=C\Nc1ccc(OC(F)(F)F)cc1)Sc1ncc(C(F)(F)F)cc1Cl`?
Htt clearance: inactive

What do the screens show for `COc1ccc(N(CC(=O)Nc2cc(OC)ccc2OC)S(=O)(=O)c2c(C)nn(C)c2C)cc1`?
Htt clearance: inactive; M1 ag: inactive; AP complement: inactive; M1 antagonist: inactive; D1 allo mod: 8.7; D1 mod confirm: 14244; D1 ag no DA: inactive; Isoprot counter: active

What do the screens show for `Cc1nn2c(N3CCCC3)cc(C(C)C)nc2c1-c1ccccc1`?
M1 ag: inactive; AP complement: inactive; M1 antagonist: inactive; D1 allo mod: 5.3; D1 mod confirm: 5624; D1 ag no DA: inactive; Isoprot counter: inactive

Results for Cc1ccc(S(=O)(=O)N2CCN(S(=O)(=O)c3ccc(C)cc3)C2c2ccccc2)cc1 ?
Htt clearance: inactive

Results for NS(=O)(=O)c1ccc(CCNC(=O)COC(=O)C2CCCN2C(=O)c2cccs2)cc1 (centres undefined) ?
M1 ag: inactive; AP complement: inactive; M1 antagonist: inactive; D1 allo mod: inactive

Results for CCCc1nn(CCc2ccccn2)c(N)c1CC ?
M1 ag: inactive; AP complement: inactive; M1 antagonist: inactive; D1 allo mod: inactive

What do the screens show for `c1cc2c(cc1C1=Nn3c(nnc3C3CCCCC3)SC1)OCO2`?
M1 ag: inactive; AP complement: inactive; M1 antagonist: inactive; D1 allo mod: 28; D1 mod confirm: 25488; D1 ag no DA: inactive; Isoprot counter: active

How did O=C(Nc1nonc1NC(=O)C1CCCCC1)C1CCCCC1 do in these assays?
Htt clearance: inactive; M1 ag: inactive; AP complement: inactive; M1 antagonist: inactive; D1 allo mod: 17; D1 mod confirm: 25348; D1 ag no DA: inactive; Isoprot counter: active

Results for Nc1nc(Nc2ccccc2Br)nc(C(F)(F)F)n1 ?
M1 ag: inactive; AP complement: inactive; M1 antagonist: inactive; D1 allo mod: 7.3; D1 mod confirm: 15052; D1 ag no DA: inactive; Isoprot counter: active

What do the screens show for `N#CCCn1cnc2c(=S)nc[nH]c21`?
M1 ag: inactive; AP complement: inactive; M1 antagonist: inactive

Results for Fc1ccc(-c2nn3c(C4COc5ccccc5O4)nnc3s2)cc1 (centres undefined) ?
Htt clearance: inactive; M1 ag: inactive; AP complement: inactive; M1 antagonist: inactive; D1 allo mod: 3.8; D1 mod confirm: 14388; D1 ag no DA: inactive; Isoprot counter: active

How did COc1cccc(NC(=O)c2nn(C)cc2Br)c1 do in these assays?
Htt clearance: inactive
